Screens deposited in PubChem BioAssay by Johns Hopkins Ion Channel Center.
Kir21 block = inhibitors of mouse Kir2.1 inward-rectifier potassium channel | B-score at 10 µM | P35561 | HEK293-Kir2.1, FluxOR thallium flux fluorescence; stronger effect = lower value | 310,000 compounds, 0.85% hits;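 active = fluorescence ratio B-score at or below minus 3 SD of library scores, with starting-brightness B-score within 2 SD, cut at about -4.2 in these data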;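 also: channel flux triggered by added potassium and thallium sulfate stimulus; B-score of peak minus minimum fluorescence over baseline after thallium stimulus; more negative B-score means stronger Kir2.1 block with less thallium influx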
KCNQ1 pot = human KCNQ1 channel potentiation or activation | CHO-K1 KCNQ1, thallium flux FluxOR fluorescence; stronger effect = higher value | B-score at 10 µM | P51787 | 310,000 compounds, 0.35% hits;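 active = fluorescence ratio B-score, a plate-corrected score, at least three library SD, with initial intensity B-score within 5 SD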
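assay system = CHO-K1 cells stably expressing KCNQ1 | medium = assay buffer, equal DMSO in all wells | timing = 37 °C overnight plating, 90-min dark dye load, 20-min compound pretreatment | measured by = kinetic FluxOR thallium fluorescence, 10-s 1-Hz baseline, 110-s post-stimulus read | measure = fluorescence change relative to baseline, converted to B score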
KCNQ1 inh = human KCNQ1 channel inhibition. P51787. CHO-K1 KCNQ1, FluxOR thallium flux fluorescence; stronger effect = higher value. B-score at 10 µM. 310,000 compounds, 1.3% hits;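 active = compounds whose thallium flux B-score, printed positive for inhibition, exceeds three library SD while starting fluorescence stays within three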;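 also: channel opened by potassium depolarization with thallium stimulus after 20 min compound exposure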
KCNK9 inh-1 = blocks the human KCNK9 two-pore domain potassium channel; Q9NPC2; HEK293 KCNK9, FluxOR thallium flux fluorescence; stronger effect = lower value; B-score at 10 µM; 310,000 compounds, 1.2% hits; AID 488922;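 active = ratio B-score over 3 SD below the library mean, with starting fluorescence within 5 SD of its mean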;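 also: negative B-score means less thallium flux so channel inhibition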
Target sequence (Q9NPC2 whole entry, looked up, the tested form may be a part): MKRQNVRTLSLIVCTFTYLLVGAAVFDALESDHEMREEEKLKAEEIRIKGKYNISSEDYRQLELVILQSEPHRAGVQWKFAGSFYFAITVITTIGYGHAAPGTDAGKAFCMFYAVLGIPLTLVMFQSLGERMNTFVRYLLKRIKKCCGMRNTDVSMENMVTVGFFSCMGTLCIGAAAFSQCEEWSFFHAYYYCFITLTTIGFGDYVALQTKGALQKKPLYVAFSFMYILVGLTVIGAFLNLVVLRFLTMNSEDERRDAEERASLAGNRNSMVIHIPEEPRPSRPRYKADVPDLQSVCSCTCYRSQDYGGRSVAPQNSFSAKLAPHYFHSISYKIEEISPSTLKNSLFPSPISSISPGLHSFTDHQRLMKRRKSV
KCNK3 inh = human KCNK3 channel inhibition, primary screen; 340,000 compounds, 0.84% hits; B-score at 10 µM; AID 602410; O14649; CHO-KCNK3 thallium flux, FluxOR fluorescence; stronger effect = lower value;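 active = B-score under library mean minus 4 SD, starting fluorescence ratio at most library mean plus 5 SD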;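 also: more negative B-score means stronger inhibition of thallium flux through KCNK3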
hERG protect = hERG (human) protection from proarrhythmic block; CHO-hERG, FluxOR thallium flux, dofetilide IC70 present; Q12809; activation (rescue from dofetilide block), less the hit threshold, % at 10 µM; 310,000 compounds, 0.51% hits;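 active = activation above the mean of controls blocked by dofetilide plus 5 SD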;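 also: thallium influx through hERG after potassium depolarization seen as dye fluorescence rise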
hERG inh = blocks human hERG, in counter-screen for Kir2.1 inhibitors. shares compounds with Kir21 block. 320 compounds, 20% hits. inhibition, % at 10 µM. AID 2236. hERG-expressing cells, thallium flux;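 also: host cells are CHO cells stably expressing hERG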
KCNK9 inh-2 = selectivity of Kir2.1 inhibitors: effect on human KCNK9 | shares compounds with Kir21 block | KCNK9-expressing cells, ion flux inhibition | inhibition, % at 10 µM | 320 compounds, 5% hits | AID 2329
Kir21 ephys inh = blocks mouse Kir2.1 current in automated electrophysiology; shares compounds with Kir21 block; Kir2.1 cells, automated patch-clamp current inhibition; inhibition, % at 25 µM; 320 compounds, 71% hits; AID 463252
Starred values were filed as active, the others as inactive; i = inactive; ? = inconclusive; . = no result shown. Sampled rows, rich in hits. Any-hit rate of the full collection: about 3.7%. Unless noted, no rule for the calls is given here.

SMILES	Kir21 block	KCNQ1 pot	KCNQ1 inh	KCNK9 inh-1	KCNK3 inh	hERG protect	hERG inh	KCNK9 inh-2	Kir21 ephys inh
Cc1[nH]n(-c2ccccc2)c(=O)c1S(=O)(=O)c1ccccc1	-14.5*	i	i	i	i	-13.8	i	i	66.2%*
Cc1onc(-c2ccccc2)c1CNS(=O)(=O)c1cccc(Cl)c1	-9.8*	i	i	i	i	-4.2	i	i	12.4%*
COc1cc(C)nc(NCc2ccccc2)n1	1.41	i	i	i	i	1.8	.	.	.
O=C(c1cc(COc2ccc3c(c2)CCCC3)on1)N1CCCC1	4.09	i	i	i	i	-5.6	i	i	i
O=C(CN1CCN(Cc2cccc(C(F)(F)F)c2)CC1)NCC(=O)Nc1ccc(F)c(F)c1F	.	.	.	.	i	.	.	.	.
N#Cc1ccccc1NC(=O)CN1CCN(c2ccccn2)CC1	0.13	i	i	i	i	-7.2	.	.	.
CCOC(=O)c1nnn(-c2nonc2N)c1CSc1ccc(C)cc1	-8.46*	i	i	i	i	-8.5	i	i	8.6%*
CCN(CCNCC(O)COc1ccccc1C(C)C)c1cccc(C)c1 (centres undefined)	-6.37*	i	i	i	i	-21.4	61.0%*	i	i
O=C1C(Cc2c[nH]c3ccccc23)NC(=S)N1Cc1ccccc1 (centres undefined)	-6.42*	i	i	i	i	-11.7	i	i	12.2%*
COc1cccc(OC)c1C(=O)Nc1ccc(N2CCCC2)cc1	3.03	i	i	i	i	-4.6	i	i	i
O=S(=O)(c1ccccc1)N1CCCc2ccccc21	-6.45*	i	i	i	.	-0.7	i	i	22.1%*
CC(C)O/C(=N\S(=O)(=O)c1ccc(Cl)cc1)c1ccccc1	-8.32*	i	i	i	i	-14.8	i	i	17.2%*
CCn1c(CNc2ccc(Cl)cc2)nnc1SCc1ccccc1	-6.2*	i	i	i	i	-5.6	i	i	i
c1cnc2nc(-c3ccc4c(c3)OCO4)cn2c1	-1.31	i	i	i	i	-9.7	.	.	.
Cc1cc(OCCOCCNCc2ccccc2)ccc1C(C)C	-7.84*	i	i	i	i	-17.1	49.0%*	i	52.3%*
CCOC(=O)c1c(-c2ccccc2)csc1NC(=O)CSc1nc(N)cc(N)n1	-1.63	i	i	i	i	-12.3	.	.	.
CCOc1cc(C(=O)NCCC(=O)N2CCC3(CC2)NCCc2[nH]cnc23)cc(OCC)c1OCC	1.9	i	i	i	i	-7.2	.	.	.
CNCCC1Sc2ccccc2Oc2ccccc21 (centres undefined)	-5.94*	i	i	i	i	-5.5	i	i	1.9%*
CN(C)C(=O)c1ccccc1Sc1cc(Cl)ccc1Cl	-6.66*	i	i	i	i	-12.7	i	i	19.8%*
CC(=O)N1CCN(C(=O)c2ccc(S(=O)(=O)Nc3cccc(C(F)(F)F)c3)cc2)CC1	3.97	i	i	i	i	-14.7	i	i	i
COc1cc(OC)cc(C(=O)NCCCCc2ccccc2)c1	0	i	i	i	i	-10.6	.	.	.
N#Cc1c(-c2ccccc2)nc(SCC(=O)NC2CCCCC2)[nH]c1=O	0.92	i	i	i	i	-10.0	.	.	.
O=C(O)/C=C/C(=O)N1CCN(c2cccc(Cl)c2)CC1	4.29	i	i	i	i	-17.9	i	i	i
COc1ccc(Cl)c(N2CCN(CCCNC(=O)Nc3ccc(C)cc3)CC2)c1	-6.35*	i	i	i	i	-19.2	70.0%*	i	4.8%*
CCCNC(=O)c1onc(CSc2cccc(OC)c2)c1C(=O)NCCC	-0.66	i	i	i	i	-5.2	.	.	.
SMILES	Kir21 block	KCNQ1 pot	KCNQ1 inh	KCNK9 inh-1	KCNK3 inh	hERG protect	hERG inh	KCNK9 inh-2	Kir21 ephys inh
COc1ccc(NC(=O)c2ccc(F)c(F)c2)c2ccccc12	0.18	i	i	i	i	-0.1	.	.	.
Cc1nc(N2CCN(Cc3ccccc3)CC2)nc2c1C(=O)CC(C)C2 (centres undefined)	-7.12*	i	i	i	i	-15.3	i	i	8.9%*
Fc1ccc(N2CCN(Cc3c[nH]c4ccccc34)CC2)cc1	-7.87*	i	i	i	.	-10.7	56.0%*	i	39.8%*
COc1cccc(CNc2ccc3[nH]c(=O)[nH]c3c2)c1OCc1ccccc1F	-7.44*	i	i	i	i	-15.2	i	i	2.2%*
O=C(CCCN1CCC(O)(c2ccc(Cl)cc2)CC1)c1ccc(F)cc1	-5.5*	i	i	i	i	.	.	i	54.9%*
O=C(COc1cc2oc(=O)cc(-c3ccccc3)c2cc1Cl)NCc1ccccn1	-0.38	i	i	i	i	-6.6	.	.	.
O=C(N/C(=C\c1cccc(Br)c1)C(=O)N1CCOCC1)c1ccco1	-2.45	i	i	i	i	-8.0	.	.	.
CCC1CCCCN1C(=S)NC(=O)c1cccc([N+](=O)[O-])c1 (centres undefined)	2.67	28*	i	i	i	19.6*	i	i	i
O=C(N/C(=C\c1ccc(Br)cc1)C(=O)N1CCCC1)c1ccccc1F	-2.79	i	i	i	i	-8.3	.	.	.
O=C(COc1ccc(Br)cc1Br)NNC(=O)c1cccs1	-0.53	i	i	i	i	-4.0	.	.	.
c1ccc(Cn2c(SCc3nc4ccccc4s3)nnc2-c2ccco2)cc1	-7.03*	i	i	i	i	-20.8	i	i	13.4%*
O=C(CN1CCN(Cc2ccc(Cl)cc2)CC1)N1CCc2ccccc21	-9.49*	i	i	i	i	-4.7	i	i	16.3%*
CSc1ccc(NC(=O)NCCCN2CCC(Cc3ccccc3)CC2)cc1	-5.96*	i	i	i	i	-19.8	75.0%*	i	20.4%*
Cc1cc(C)nc(SCCCNCc2ccc(Br)cc2)n1	-7.1*	i	i	i	i	-12.7	i	i	44.5%*
CCCCn1c(N)c(N(CCOC)C(=O)COC(=O)CCOc2ccccc2)c(=O)[nH]c1=O	0.06	i	i	i	i	-5.8	i	i	?
